Experimental data published in article PMC7927141 (Molecular Pharmaceutics, 2021).
Read-outs that look alike come from different tables or passages of the source.

Key:
[1] = system: different types of cancer cell lines; conditions: cited from earlier work
TFK-1 cells = assay: In vitro cytotoxicity, SRB total protein assay, TFK-1; type: cell-based; conditions: Homo sapiens
In short: (§1)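 Cells grown in RPMI 1640 with 10% FBS, penicillin/streptomycin and 2 mM L-glutamine at 37 °C, 5% CO2. Seeded at 5 × 10^4 cells/well and cultured 24 h. Then exposed 24, 48 or 72 h to free test compound (DMSO, 0.4% v/v final) or micelle-loaded test compound in HBS, 0–200 μM; HBS controls. After PBS wash, SRB total protein read at 564 nm, normalized to control. IC50 from sigmoidal variable-slope nonlinear regression.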

[2] = cited from earlier work
[3] = Biodistribution of Cy7-labeled curcumin micelles in mice; type: in vivo, BALB/c mice; conditions: 4 and 24 h post-administration, iv 50 mg curcumin/kg in micelles
Sk-ChA-1 cells = assay: In vitro cytotoxicity, SRB total protein assay, Sk-ChA-1; type: cell-based; conditions: Homo sapiens
In short: as §1

EGI-1 cells = assay: In vitro cytotoxicity, SRB total protein assay, EGI-1; type: cell-based; conditions: Homo sapiens
In short: as §1

[4] = Circulation kinetics of Cy7-labeled curcumin micelles in mice; type: in vivo, BALB/c mice
In short: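 Female mice received 9% (w/w) curcumin-loaded Cy7-labelled mPEG-b-p(HPMA-Bz) micelles i.v. (500 mg polymer/kg, 100–200 μL). EDTA blood was drawn submandibularly at 1 min (set as 100% dose), 10 min and 1 h, and by cardiac puncture at 4 and 24 h. Plasma was ACN-extracted (1:4) and assayed for curcumin by C18 RP-HPLC at 425/254 nm. Parameters came from two-compartmental analysis.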

[5] = system: cancer cells (Neuro2A, EGI-1, TFK-1, Mz-ChA-1); assay: Association and uptake by flow cytometry and confocal microscopy; type: cell-based; conditions: 20 μM, flow cytometry
In short: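 5 × 10^5 cells/well, grown 18 h. Medium replaced by nonsupplemented medium containing 20 μM test compound, free (0.4% DMSO final) or micelle-loaded, or Cy5-labelled micelles at 0.3 mg/mL. Incubated 1 or 4 h, rinsed twice with PBS, trypsinized, analysed by flow cytometry. Confocal imaging on coverslips after 0.5, 1 and 4 h at 37 °C, excitation 405/633 nm.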

Mz-ChA-1 cells = assay: In vitro cytotoxicity, SRB total protein assay, Mz-ChA-1; type: cell-based, human
In short: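 Mz-ChA-1 cells in RPMI 1640 with 10% FBS, penicillin/streptomycin and 2 mM L-glutamine at 37 °C, 5% CO2. Seeded at 25 × 10^4 cells/well for slow growth, cultured 24 h. Then 24, 48 or 72 h with free test compound (DMSO, 0.4% v/v final) or micelle-encapsulated test compound in HBS, 0–200 μM; HBS-treated controls. PBS wash, SRB protein stain, absorbance 564 nm, viability versus control. IC50 by sigmoidal variable-slope curve fit.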

Neuro2A cells = assay: In vitro cytotoxicity, SRB total protein assay, Neuro2A; type: cell-based, murine
In short: as §1

[6] = read-out: IC50 after 48 and 72 h
[7] = female, BALB/c, mouse, plasma, iv, 7.8 mg/kg
[8] = iv, 50 mg curcumin/kg, two-compartmental

## COc1cc(/C=C/C(=O)CC(=O)/C=C/c2ccc(O)c(OC)c2)ccc1O [free curcumin, curcumin]
[1]; read-out: IC50 mean ± SD
  IC50: 21 ± 17 µM
[1]; read-out: IC50 range
  IC50: 1 to 100 µM
TFK-1 cells; 24 h
  IC50: 27.7 ± 0.9 µM
TFK-1 cells; 48 h
  IC50: 20.1 ± 0.9 µM
TFK-1 cells; 72 h
  IC50: 17.5 ± 0.5 µM
TFK-1 cells; [6]
  IC50: ~20 µM
[2]; 50 mg/kg in mice, noncompartmental analysis, ref 63 (Gao et al.)
  AUC: 60.3 µg·h/mL
[2]; two studies
  normalized AUC: 1.2 (μg·h/mL)/(mg/kg)
[3]
  curcumin concentration in the different organs: 0.2–3 μg/g tissue
Sk-ChA-1 cells; 24 h
  IC50: 33.9 ± 1.3 µM
Sk-ChA-1 cells; 48 h
  IC50: 21.5 ± 0.4 µM
Sk-ChA-1 cells; 72 h
  IC50: 21.3 ± 0.4 µM
Sk-ChA-1 cells; [6]
  IC50: ~20 µM
EGI-1 cells; EGI-1, 24 h
  IC50: 21.7 ± 0.5 µM
EGI-1 cells; EGI-1, 48 h
  IC50: 18.2 ± 0.3 µM
EGI-1 cells; EGI-1, 72 h
  IC50: 19.1 ± 0.3 µM
EGI-1 cells; EGI-1, read-out: IC50 after 48 and 72 h
  IC50: ~20 µM
[4]; curcumin after iv curcumin-loaded micelles vs literature free curcumin
  t1/2α relative to that reported for free curcumin: ~5 times
[4]; [7]
  AUC(0-inf): 319 µg·h/mL
  clearance: 2.62 mL/min/kg
[4]; iv, 50 mg curcumin/kg as curcumin-loaded micelles
  initial phase t1/2α: 6.7 min
[4]; [8]
  V1: 0.086 L/kg
  V2: 0.344 L/kg
[4]; iv, 50 mg/kg curcumin in micelles
  loaded curcumin eliminated during the first hour: 90%
[5]
  time of incubation until intracellular detection: ≤ 1 h
Mz-ChA-1 cells; Homo sapiens, 24 h, Mz-ChA-1, 24 h exposure
  IC50: 48 µM
Mz-ChA-1 cells; Homo sapiens, 48 h, Mz-ChA-1, 48 h exposure
  IC50: 38.4 ± 1.4 µM
Mz-ChA-1 cells; Homo sapiens, 72 h, Mz-ChA-1, 72 h exposure
  IC50: 37.8 ± 1.1 µM
Mz-ChA-1 cells; Mz-ChA-1, 24 h exposure
  IC50: 47.6 ± 1.6 µM
Neuro2A cells; 24 h exposure
  IC50: 83.8 ± 13.5 µM
Neuro2A cells; Mus musculus, N2a, 24 h, 24 h exposure
  IC50: 84 µM
Neuro2A cells; Mus musculus, N2a, 48 h, 48 h exposure
  IC50: 15.6 ± 0.8 µM
Neuro2A cells; Mus musculus, N2a, 72 h, 72 h exposure
  IC50: 23.3 ± 1.2 µM
